# Measurements published in ChEMBL document CHEMBL4665832, “Benzylidene thiazolidinediones: Synthesis, in vitro investigations of antiproliferative mechanisms and in vivo efficacy determination in combination with Imatinib” (Bioorg Med Chem Lett, 2020).
# Active and inactive are the calls of the source. The rule behind the calls is not given here.
# How the values were obtained:
# [1] = Cytotoxicity against hepatocytes (unknown origin) assessed as cell growth by MTT assay relative to control; assay type: cell-based, Hepatocyte; design: concentration or dose not given beside the values
# HL-60 = assay: Antiproliferative activity against human HL-60 cells assessed as cell growth inhibition; assay type: functional
# Summary of the method: (§1)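 Cell lines screened for growth inhibition and GI₅₀ derived. Each value is the mean of 3 independent experiments.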
# Jurkat = assay: Antiproliferative activity against human Jurkat cells assessed as cell growth inhibition; assay type: functional; summary of the method: as §1
# MOLT-4 = assay: Antiproliferative activity against human MOLT-4 cells assessed as cell growth inhibition; assay type: functional; summary of the method: as §1
# U-937 = assay: Antiproliferative activity against human U-937 cells assessed as cell growth inhibition; assay type: functional; summary of the method: as §1
# DU-145 = assay: Antiproliferative activity against human DU-145 cells assessed as cell growth inhibition; assay type: functional; summary of the method: as §1
# MDA-MB-435 = assay: Antiproliferative activity against human MDA-MB-435 cells assessed as cell growth inhibition; assay type: functional; summary of the method: as §1
# HOP-62 = assay: Antiproliferative activity against human HOP-62 cells assessed as cell growth inhibition; assay type: functional; summary of the method: as §1
# PC-3 = assay: Antiproliferative activity against human PC-3 cells assessed as cell growth inhibition; assay type: functional; summary of the method: as §1
# MCF7 = assay: Antiproliferative activity against human MCF7 cells assessed as cell growth inhibition; assay type: functional; summary of the method: as §1
# K562 [2] = assay: Antiproliferative activity against human K562 cells assessed as cell growth inhibition; assay type: functional; summary of the method: as §1
# [3] = Antiproliferative activity against human GURAV cells assessed as cell growth inhibition; assay type: functional; summary of the method: as §1
# KB = assay: Antiproliferative activity against human KB cells assessed as cell growth inhibition; assay type: functional; summary of the method: as §1
# K562 [4] = assay: Cell cycle arrest in human K562 cells assessed as accumulation at G0/G1 phase at 5 uM measured after 24 hrs by flow cytometry analysis; assay type: functional, cell-based
# Summary of the method: (§2)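 K562 cells exposed to 5 µM for 24 h, then cell-cycle phase distribution measured by flow cytometry. Untreated cells served as negative control and DMSO as vehicle control. SEM of n = 3. Two-tailed Student's t-test, P < 0.05.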
# K562 [5] = assay: Cell cycle arrest in human K562 cells assessed as accumulation at S phase at 5 uM measured after 24 hrs by flow cytometry analysis; assay type: functional, cell-based; summary of the method: as §2
# K562 [6] = assay: Cell cycle arrest in human K562 cells assessed as accumulation at G2/M phase at 5 uM measured after 24 hrs by flow cytometry analysis; assay type: functional, cell-based; summary of the method: as §2
# K562 [7] = assay: Cell cycle arrest in human K562 cells assessed as increase in cells accumulation at G0/G1 phase measured after 24 to 72 hrs by flow cytometry analysis; assay type: functional, cell-based; details: dose microM 5-20, time hrs 24-72
# Summary of the method: (§3)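 K562 cells exposed to 5, 10 or 20 µM and sampled at 24, 48 and 72 h. Phase distribution (G0/G1, S, G2/M) measured by flow cytometry. Untreated and DMSO vehicle controls. SEM of n = 3. Two-tailed t-test, P < 0.05.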
# K562 [8] = assay: Cell cycle arrest in human K562 cells assessed as decrease in cells accumulation at S phase measured after 24 to 72 hrs by flow cytometry analysis; assay type: functional, cell-based; details: dose microM 5-20, time hrs 24-72; summary of the method: as §3
# K562 [9] = assay: Cell cycle arrest in human K562 cells assessed as decrease in cells accumulation at G2/M phase measured after 24 to 72 hrs by flow cytometry analysis; assay type: functional, cell-based; details: dose microM 5-20, time hrs 24-72; summary of the method: as §3
# K562 [10] = assay: Cell cycle arrest in human K562 cells assessed as increase in cells accumulation at G0/G1 phase at 5 to 20 uM measured by flow cytometry analysis; assay type: functional, cell-based; details: dose microM 5-20, time hrs 24-72, TDE = time-dependent effect; summary of the method: as §3
# K562 [11] = assay: Cell cycle arrest in human K562 cells assessed as decrease in cells accumulation at S phase at 5 to 20 uM measured by flow cytometry analysis; assay type: functional, cell-based; details: dose microM 5-20, time hrs 24-72, TDE = time-dependent effect; summary of the method: as §3
# K562 [12] = assay: Cell cycle arrest in human K562 cells assessed as decrease in cells accumulation at G2/M phase at 5 to 20 uM measured by flow cytometry analysis; assay type: functional, cell-based; details: dose microM 5-20, time hrs 24-72, TDE = time-dependent effect; summary of the method: as §3
# K562 [13] = assay: Downregulation of PCNA expression in human K562 cells at 10 to 20 uM measured after 48 to 72 hrs by Western blot analysis; assay type: functional, cell-based; details: dose microM 10-20, time hrs 48-72
# Summary of the method: (§4)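 K562 cells treated at 10 or 20 µM for 24, 48 or 72 h. PCNA and cyclin D1 detected by Western blot, bands quantified and normalised to actin. Means of three separate experiments, SD, P < 0.05.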
# K562 [14] = assay: Induction of apoptosis in human K562 cells assessed as increase in cleaved PARP1 expression at 5 to 20 uM measured after 72 hrs by Western blot analysis; assay type: functional, cell-based; details: dose microM 5-20, time 72.0 hrs
# Summary of the method: (§5)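 K562 cells treated 72 h at 5, 10 or 20 µM alongside DMSO vehicle control. Cleaved PARP1 and caspase 3 detected by Western blot and normalised to actin. Means of at least two experiments, SD.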
# K562 [15] = assay: Induction of apoptosis in human K562 cells assessed as increase in activated caspase-3 expression at 5 to 20 uM measured after 72 hrs by Western blot analysis; assay type: functional, cell-based; details: dose microM 5-20, time 72.0 hrs; summary of the method: as §5
# K562 [16] = assay: Anticancer activity against human K562 cells assessed as cell growth inhibition at 1 uM by MTT assay relative to control; assay type: functional; details: read-out: GI
# Summary of the method: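 K562 cells given imatinib 1 µM or test compound 1 µM alone, or imatinib 1 µM plus test compound 1 µM. Proliferation read by MTT assay and expressed as % inhibition.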
# K562 [17] = assay: Potentiation of imatinib-induced anticancer activity against human K562 cells assessed as cell growth inhibition at 1 uM by MTT assay (reference value: 71%); assay type: functional; details: read-out: GI
# [18] = Acute toxicity in po dosed mouse assessed as body weight loss; assay type: organism-based; details: in vivo
# Summary of the method: (§6)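 Healthy mice were given oral doses that increased over the study period. Each higher dose was given only if the previous dose was well tolerated. All animals were monitored for body weight loss, behavioural changes and mortality to set the maximum tolerated dose.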
# [19] = Acute toxicity in po dosed mouse assessed as mortality; assay type: organism-based; details: in vivo; summary of the method: as §6
# [20] = Acute toxicity in po dosed mouse assessed as maximum tolerated dose; assay type: organism-based; details: in vivo; summary of the method: as §6
# K562 [21] = assay: Potentiation of imatinib-induced antitumor activity against human K562 cells xenografted in mouse assessed as reduction in tumor volume at 100 mg/kg, ip administered for 30 days co-treated with imatinib at 100 mg/kg and measured every day for 30 days; assay type: functional, organism-based; details: time 30.0 day
# Summary of the method: (§7)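 Mice implanted subcutaneously in the right rear flank with 6 × 10⁶ K562 cells/100 μl in 50% matrigel. Dosed intraperitoneally: compound alone 200 mg/kg, or compound 100 mg/kg plus imatinib 100 mg/kg; controls were imatinib 100 mg/kg and saline. Tumour volume tracked over time, n = 6. Dunnett's test against control.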
# K562 [22] = assay: Antitumor activity against human K562 cells xenografted in mouse assessed as reduction in tumor volume at 200 mg/kg, ip administered for 30 days and measured every day for 30 days; assay type: functional, organism-based; details: time 30.0 day; summary of the method: as §7
# K562 [23] = assay: Downregulation of cyclin-D1 expression in human K562 cells at 10 to 20 uM measured after 24 hrs by Western blot analysis; assay type: functional, cell-based; details: dose microM 10-20, time 24.0 hrs; summary of the method: as §4
# K562 [24] = assay: Downregulation of PCNA expression in human K562 cells at 10 to 20 uM measured after 24 hrs by Western blot analysis; assay type: functional, cell-based; details: dose microM 10-20, time 24.0 hrs; summary of the method: as §4
structure (smiles),measurement,setting,value
O=C(COc1ccc(/C=C2\SC(=O)NC2=O)cc1)Nc1cccc(C(F)(F)F)c1,viability,[1],> 70%
same,GI50,HL-60,73.3 µM
same,GI50,Jurkat,26.5 µM
same,GI50,MOLT-4,47.3 µM
same,GI50,U-937,49.1 µM
same,GI50,DU-145,59.2 µM
same,GI50,MDA-MB-435,> 100 µM
O=C(COc1ccc(/C=C2\SC(=O)NC2=O)cc1)Nc1ccc(Cl)cc1C(F)(F)F,viability,[1],> 70%
same,GI50,HOP-62,> 100 µM
same,GI50,PC-3,> 100 µM
same,GI50,MCF7,49.7 µM
same,GI50,K562 [2],0.23 µM
same,GI50,[3],86.8 µM
same,GI50,KB,> 100 µM
same,GI50,HL-60,56.7 µM
same,GI50,Jurkat,28.9 µM
same,GI50,MOLT-4,32.5 µM
same,GI50,U-937,67.5 µM
same,Activity,K562 [4],Active
same,Activity,K562 [5],Active
same,Activity,K562 [6],Active
same,Activity,K562 [7],Dose-dependent effect
same,Activity,K562 [8],Dose-dependent effect
same,Activity,K562 [9],Dose-dependent effect
same,Activity,K562 [10],Tde
same,Activity,K562 [11],Tde
same,Activity,K562 [12],Tde
same,inhibition,K562 [13],Active
same,Activity,K562 [14],Dose-dependent effect
same,Activity,K562 [15],Dose-dependent effect
same,inhibition of growth at 1 µM,K562 [16],65%
same,inhibition of growth at 1 µM,K562 [17],82%
same,Activity,[18],Non-Toxic
same,Activity,[19],Non-Toxic
same,MTD,[20],2000 mg/kg
same,Activity,K562 [21],Active
same,Activity,K562 [22],Active
same,inhibition,K562 [23],inactive
same,inhibition,K562 [24],inactive
